From ChEMBL document CHEMBL4627272, “Design, synthesis, and biological activity evaluation of a series of pleuromutilin derivatives with novel C14 side chains” (2020)
Values after ≈ are worked out from the molar mass of the structure shown.

What was measured:
Assay type in all cases: functional
Staphylococcus aureus [1] = assay: Antibacterial activity against methicillin-sensitive Staphylococcus aureus ATCC 29213 assessed as reduction in bacterial growth incubated for 18 hrs by agar dilution method; details: ATCC 29213, 18 h
How it was run: (§1)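 CLSI agar dilution MIC. Stocks at 1920 μg/ml in 0.2% DMSO, twofold diluted and mixed into agar plates to final 0.03–128 µg/mL. Inoculum set to 0.5 turbidity, diluted 10-fold and applied by multipoint inoculator within 30 min, about 10^4 CFU per spot. Plates incubated 35 ± 2°C for 18 h. MIC is the lowest concentration with no visible growth.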

[2] = tested on: Staphylococcus epidermidis; assay: Antibacterial activity against methicillin-resistant Staphylococcus epidermidis 16-5 assessed as reduction in bacterial growth incubated for 18 hrs by agar dilution method; details: 16-5, 18 h; how it was run: as §1
[3] = tested on: Staphylococcus epidermidis; assay: Antibacterial activity against methicillin-sensitive Staphylococcus epidermidis ATCC 12228 assessed as reduction in bacterial growth incubated for 18 hrs by agar dilution method; details: ATCC 12228, 18 h; how it was run: as §1
Staphylococcus aureus [4] = assay: Antibacterial activity against methicillin-resistant Staphylococcus aureus ATCC 33591 assessed as reduction in bacterial growth incubated for 18 hrs by agar dilution method; details: ATCC 33591, 18 h; how it was run: as §1

Row | Compound | MIC (Staphylococcus aureus [1]) | MIC [2] | MIC [3] | MIC (Staphylococcus aureus [4])
1 | C=C[C@]1(C)C[C@@H](OC(=O)CS[C@@H]2CC[C@H](C(=O)OCC)C[C@H]2N)[C@]2(C)[C@H](C)CC[C@]3(CCC(=O)[C@H]32)[C@@H](C)[C@@H]1O | 1 µg/mL (≈ 1.77 µM) | 0.25 µg/mL (≈ 0.443 µM) | 0.25 µg/mL (≈ 0.443 µM) | 1 µg/mL (≈ 1.77 µM)
2 | C=C[C@]1(C)C[C@@H](OC(=O)CS[C@@H]2CC[C@@H](N)C[C@H]2O)[C@]2(C)[C@H](C)CC[C@]3(CCC(=O)[C@H]32)[C@@H](C)[C@@H]1O [LEFAMULIN] | 0.25 µg/mL (≈ 0.492 µM) | 0.25 µg/mL (≈ 0.492 µM) | ≤ 0.03 µg/mL | 0.5 µg/mL (≈ 0.985 µM)
3 | C=C[C@]1(C)C[C@@H](OC(=O)CS[C@@H]2CC[C@H](C(=O)OCC)C[C@H]2NS(=O)(=O)c2ccc(OC)cc2)[C@]2(C)[C@H](C)CC[C@]3(CCC(=O)[C@H]32)[C@@H](C)[C@@H]1O | 0.5 µg/mL (≈ 0.681 µM) | 0.5 µg/mL (≈ 0.681 µM) | 0.25 µg/mL (≈ 0.341 µM) | 0.25 µg/mL (≈ 0.341 µM)
4 | C=C[C@]1(C)C[C@@H](OC(=O)CS[C@@H]2CC[C@H](C(=O)OCC)C[C@H]2NS(=O)(=O)c2ccc(C)cc2)[C@]2(C)[C@H](C)CC[C@]3(CCC(=O)[C@H]32)[C@@H](C)[C@@H]1O | 1 µg/mL (≈ 1.39 µM) | 0.5 µg/mL (≈ 0.696 µM) | 0.25 µg/mL (≈ 0.348 µM) | 1 µg/mL (≈ 1.39 µM)
5 | C=C[C@]1(C)C[C@@H](OC(=O)CS[C@@H]2CC[C@H](C(=O)OCC)C[C@H]2NS(=O)(=O)c2ccc(Cl)cc2)[C@]2(C)[C@H](C)CC[C@]3(CCC(=O)[C@H]32)[C@@H](C)[C@@H]1O | 1 µg/mL (≈ 1.35 µM) | 0.5 µg/mL (≈ 0.677 µM) | 0.5 µg/mL (≈ 0.677 µM) | 0.5 µg/mL (≈ 0.677 µM)
6 | C=C[C@]1(C)C[C@@H](OC(=O)CS[C@@H]2CC[C@H](C(=O)OCC)C[C@H]2NS(=O)(=O)c2ccc(NC(C)=O)cc2)[C@]2(C)[C@H](C)CC[C@]3(CCC(=O)[C@H]32)[C@@H](C)[C@@H]1O | 0.5 µg/mL (≈ 0.657 µM) | 0.5 µg/mL (≈ 0.657 µM) | 0.5 µg/mL (≈ 0.657 µM) | 0.5 µg/mL (≈ 0.657 µM)
7 | C=C[C@]1(C)C[C@@H](OC(=O)CS[C@@H]2CC[C@H](C(=O)OCC)C[C@H]2NS(=O)(=O)c2ccc(C(C)=O)cc2)[C@]2(C)[C@H](C)CC[C@]3(CCC(=O)[C@H]32)[C@@H](C)[C@@H]1O | 0.25 µg/mL (≈ 0.335 µM) | 0.25 µg/mL (≈ 0.335 µM) | 0.25 µg/mL (≈ 0.335 µM) | 0.25 µg/mL (≈ 0.335 µM)
8 | C=C[C@]1(C)C[C@@H](OC(=O)CS[C@@H]2CC[C@H](C(=O)OCC)C[C@H]2NS(=O)(=O)c2ccc(Br)cc2)[C@]2(C)[C@H](C)CC[C@]3(CCC(=O)[C@H]32)[C@@H](C)[C@@H]1O | 1 µg/mL (≈ 1.28 µM) | 1 µg/mL (≈ 1.28 µM) | 1 µg/mL (≈ 1.28 µM) | 1 µg/mL (≈ 1.28 µM)
9 | C=C[C@]1(C)C[C@@H](OC(=O)CS[C@@H]2CC[C@H](C(=O)OCC)C[C@H]2NS(=O)(=O)c2ccc(F)cc2)[C@]2(C)[C@H](C)CC[C@]3(CCC(=O)[C@H]32)[C@@H](C)[C@@H]1O | 1 µg/mL (≈ 1.39 µM) | 1 µg/mL (≈ 1.39 µM) | 0.5 µg/mL (≈ 0.693 µM) | 1 µg/mL (≈ 1.39 µM)
10 | C=C[C@]1(C)C[C@@H](OC(=O)CS[C@@H]2CC[C@H](C(=O)OCC)C[C@H]2NS(=O)(=O)c2ccc([N+](=O)[O-])cc2)[C@]2(C)[C@H](C)CC[C@]3(CCC(=O)[C@H]32)[C@@H](C)[C@@H]1O | 1 µg/mL (≈ 1.34 µM) | 0.5 µg/mL (≈ 0.668 µM) | 0.5 µg/mL (≈ 0.668 µM) | 1 µg/mL (≈ 1.34 µM)
11 | C=C[C@]1(C)C[C@@H](OC(=O)CS[C@@H]2CC[C@H](C(=O)O)C[C@H]2N)[C@]2(C)[C@H](C)CC[C@]3(CCC(=O)[C@H]32)[C@@H](C)[C@@H]1O | 32 µg/mL (≈ 59.7 µM) | 4 µg/mL (≈ 7.47 µM) | 2 µg/mL (≈ 3.73 µM) | 32 µg/mL (≈ 59.7 µM)
12 | C=C[C@]1(C)C[C@@H](OC(=O)CS[C@@H]2CC[C@H](C(=O)OCC)C[C@H]2NS(=O)(=O)c2ccccc2)[C@]2(C)[C@H](C)CC[C@]3(CCC(=O)[C@H]32)[C@@H](C)[C@@H]1O | 1 µg/mL (≈ 1.42 µM) | 1 µg/mL (≈ 1.42 µM) | 0.5 µg/mL (≈ 0.71 µM) | 0.5 µg/mL (≈ 0.71 µM)
13 | C=C[C@]1(C)C[C@@H](OC(=O)CS[C@@H]2CC[C@H](C(=O)OCC)C[C@H]2NS(=O)(=O)c2ccc(C#N)cc2)[C@]2(C)[C@H](C)CC[C@]3(CCC(=O)[C@H]32)[C@@H](C)[C@@H]1O | 1 µg/mL (≈ 1.37 µM) | 0.5 µg/mL (≈ 0.686 µM) | 0.25 µg/mL (≈ 0.343 µM) | 1 µg/mL (≈ 1.37 µM)
